According to ChEMBL document CHEMBL1926577, “Novel 1,3,4-heterodiazole analogues: synthesis and in-vitro antitumor activity” (2012):

Key:
Format in all cases: functional
[1] = system: SF-295; assay: Growth inhibition of human SF295 cells at 10 uM after 48 hrs by coulter counter method; details: SF-295, 48 h, read-out: GI
Procedure, shortened: (§1)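 NCI 60-cell-line panel, single dose. Compound dissolved first in DMSO, then diluted in phosphate-buffered saline so that every final dilution held under 1% DMSO. Duplicate wells received cells at 6 × 10⁴ cells/ml. Controls held PBS/DMSO at the same dilution. Plates were incubated 48 h at 37 °C under 5% CO₂. Cells were then diluted 10-fold in saline and counted on a Coulter counter, with counts corrected for the dilution. Results are given as percent growth inhibition.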

[2] = system: SR; assay: Growth inhibition of human SR cells at 10 uM after 48 hrs by coulter counter method; details: read-out: GI; procedure, shortened: as §1
[3] = system: 786-0; assay: Growth inhibition of human 786-0 cells at 10 uM after 48 hrs by coulter counter method; details: 786-0, 48 h, read-out: GI; procedure, shortened: as §1
[4] = system: KM12; assay: Growth inhibition of human KM12 cells at 10 uM after 48 hrs by coulter counter method; details: KM12, 48 h, read-out: GI; procedure, shortened: as §1
[5] = system: SF-268; assay: Growth inhibition of human SF268 cells at 10 uM after 48 hrs by coulter counter method; details: SF-268, 48 h, read-out: GI; procedure, shortened: as §1
[6] = system: CCRF-CEM; assay: Growth inhibition of human CCRF-CEM cells at 10 uM after 48 hrs by coulter counter method; details: read-out: GI; procedure, shortened: as §1
[7] = system: NCI-H23; assay: Growth inhibition of human NCI-H23 cells at 10 uM after 48 hrs by coulter counter method; details: NCI-H23, 48 h, read-out: GI; procedure, shortened: as §1
[8] = system: OVCAR-8; assay: Growth inhibition of human OVCAR8 cells at 10 uM after 48 hrs by coulter counter method; details: OVCAR-8, 48 h, read-out: GI; procedure, shortened: as §1
[9] = system: NCI/ADR-RES; assay: Growth inhibition of human NCI/ADR-RES cells at 10 uM after 48 hrs by coulter counter method; details: read-out: GI; procedure, shortened: as §1
[10] = system: SK-MEL-2; assay: Growth inhibition of human SK-MEL-2 cells at 10 uM after 48 hrs by coulter counter method; details: SK-MEL-2, 48 h, read-out: GI; procedure, shortened: as §1
[11] = system: BT-549; assay: Growth inhibition of human BT549 cells at 10 uM after 48 hrs by coulter counter method; details: BT-549, 48 h, read-out: GI; procedure, shortened: as §1
[12] = system: UACC-257; assay: Growth inhibition of human UACC257 cells at 10 uM after 48 hrs by coulter counter method; details: UACC-257, 48 h, read-out: GI; procedure, shortened: as §1
[13] = system: NCI-H522; assay: Growth inhibition of human NCI-H522 cells at 10 uM after 48 hrs by coulter counter method; details: NCI-H522, 48 h, read-out: GI; procedure, shortened: as §1
[14] = system: MOLT-4; assay: Growth inhibition of human MOLT4 cells at 10 uM after 48 hrs by coulter counter method; details: MOLT-4, 48 h, read-out: GI; procedure, shortened: as §1
[15] = system: IGROV-1; assay: Growth inhibition of human IGROV1 cells at 10 uM after 48 hrs by coulter counter method; details: IGROV-1, 48 h, read-out: GI; procedure, shortened: as §1
[16] = system: Malme-3M; assay: Growth inhibition of human MALME-3M cells at 10 uM after 48 hrs by coulter counter method; details: read-out: GI; procedure, shortened: as §1
[17] = system: UACC-62; assay: Growth inhibition of human UACC62 cells at 10 uM after 48 hrs by coulter counter method; details: UACC-62, 48 h, read-out: GI; procedure, shortened: as §1
[18] = system: HT-29; assay: Growth inhibition of human HT-29 cells at 10 uM after 48 hrs by coulter counter method; details: HT-29, 48 h, read-out: GI; procedure, shortened: as §1
[19] = system: A498; assay: Growth inhibition of human A498 cells at 10 uM after 48 hrs by coulter counter method; details: A498, 48 h, read-out: GI; procedure, shortened: as §1
[20] = system: MDA-MB-468; assay: Growth inhibition of human MDA-MB-468 cells at 10 uM after 48 hrs by coulter counter method; details: MDA-MB-468, 48 h, read-out: GI; procedure, shortened: as §1
[21] = system: SNB-75; assay: Growth inhibition of human SNB75 cells at 10 uM after 48 hrs by coulter counter method; details: SNB-75, 48 h, read-out: GI; procedure, shortened: as §1
[22] = system: T47D; assay: Growth inhibition of human T47D cells at 10 uM after 48 hrs by coulter counter method; details: read-out: GI; procedure, shortened: as §1
[23] = system: HCT-116; assay: Growth inhibition of human HCT116 cells at 10 uM after 48 hrs by coulter counter method; details: HCT-116, 48 h, read-out: GI; procedure, shortened: as §1
[24] = system: CAKI-1; assay: Growth inhibition of human Caki1 cells at 10 uM after 48 hrs by coulter counter method; details: CAKI-1, 48 h, read-out: GI; procedure, shortened: as §1
[25] = system: TK-10; assay: Growth inhibition of human TK10 cells at 10 uM after 48 hrs by coulter counter method; details: TK-10, 48 h, read-out: GI; procedure, shortened: as §1
[26] = system: NCI-H322M; assay: Growth inhibition of human NCI-H322M cells at 10 uM after 48 hrs by coulter counter method; details: read-out: GI; procedure, shortened: as §1
[27] = system: UO-31; assay: Growth inhibition of human UO31 cells at 10 uM after 48 hrs by coulter counter method; details: UO-31, 48 h, read-out: GI; procedure, shortened: as §1
[28] = system: NCI-H226; assay: Growth inhibition of human NCI-H226 cells at 10 uM after 48 hrs by coulter counter method; details: NCI-H226, 48 h, read-out: GI; procedure, shortened: as §1
[29] = system: MCF7; assay: Growth inhibition of human MCF7 cells at 10 uM after 48 hrs by coulter counter method; details: MCF7, 48 h, read-out: GI; procedure, shortened: as §1
[30] = system: HL-60(TB); assay: Growth inhibition of human HL-60(TB) cells at 10 uM after 48 hrs by coulter counter method; details: HL-60, 48 h, read-out: GI
Procedure, shortened: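 Single-dose screen on the NCI 60-line panel (leukemia subpanel). Compound is dissolved in DMSO and diluted in PBS, with final DMSO below 1%. Duplicate wells hold 6 × 10⁴ cells/ml at 37 °C, 5% CO₂, for 48 h. Cells are counted by Coulter counter after 10-fold saline dilution. Read-out is percent growth versus PBS/DMSO controls, expressed as % growth inhibition.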

[31] = system: SN12C; assay: Growth inhibition of human SN12C cells at 10 uM after 48 hrs by coulter counter method; details: read-out: GI; procedure, shortened: as §1
[32] = system: SK-MEL-28; assay: Growth inhibition of human SK-MEL-28 cells at 10 uM after 48 hrs by coulter counter method; details: SK-MEL-28, 48 h, read-out: GI; procedure, shortened: as §1
[33] = system: HCT-15; assay: Growth inhibition of human HCT15 cells at 10 uM after 48 hrs by coulter counter method; details: HCT-15, 48 h, read-out: GI; procedure, shortened: as §1
[34] = system: M14; assay: Growth inhibition of human M14 cells at 10 uM after 48 hrs by coulter counter method; details: M14, 48 h, read-out: GI; procedure, shortened: as §1
[35] = system: U-251; assay: Growth inhibition of human U251 cells at 10 uM after 48 hrs by coulter counter method; details: U-251, 48 h, read-out: GI; procedure, shortened: as §1
[36] = system: SNB-19; assay: Growth inhibition of human SNB19 cells at 10 uM after 48 hrs by coulter counter method; details: SNB-19, 48 h, read-out: GI; procedure, shortened: as §1
[37] = system: A549; assay: Growth inhibition of human A549 cells at 10 uM after 48 hrs by coulter counter method; details: A549, 48 h, read-out: GI; procedure, shortened: as §1
[38] = system: LOX IMVI; assay: Growth inhibition of human LOXIMVI cells at 10 uM after 48 hrs by coulter counter method; details: read-out: GI; procedure, shortened: as §1
[39] = system: EKVX; assay: Growth inhibition of human EKVX cells at 10 uM after 48 hrs by coulter counter method; details: read-out: GI; procedure, shortened: as §1
[40] = system: PC-3; assay: Growth inhibition of human PC3 cells at 10 uM after 48 hrs by coulter counter method; details: PC-3, 48 h, read-out: GI; procedure, shortened: as §1
[41] = system: K562; assay: Growth inhibition of human K562 cells at 10 uM after 48 hrs by coulter counter method; details: K562, 48 h, read-out: GI; procedure, shortened: as §1
[42] = system: MDA-MB-435; assay: Growth inhibition of human MDA-MB-435 cells at 10 uM after 48 hrs by coulter counter method; details: MDA-MB-435, 48 h, read-out: GI; procedure, shortened: as §1
[43] = system: SK-MEL-5; assay: Growth inhibition of human SK-MEL-5 cells at 10 uM after 48 hrs by coulter counter method; details: SK-MEL-5, 48 h, read-out: GI; procedure, shortened: as §1
[44] = system: ACHN; assay: Growth inhibition of human ACHN cells at 10 uM after 48 hrs by coulter counter method; details: read-out: GI; procedure, shortened: as §1

O=C1N=C2OC(c3ccc(Cl)cc3)=NN2C1=O
inhibition of growth at 10 µM [1]: < 10%
inhibition of growth at 10 µM [2]: 12.1%
inhibition of growth at 10 µM [3]: < 10%
inhibition of growth at 10 µM [4]: < 10%
inhibition of growth at 10 µM [5]: < 10%
inhibition of growth at 10 µM [6]: < 10%
inhibition of growth at 10 µM [7]: < 10%
inhibition of growth at 10 µM [8]: < 10%
inhibition of growth at 10 µM [9]: < 10%
inhibition of growth at 10 µM [10]: < 10%
inhibition of growth at 10 µM [11]: < 10%
inhibition of growth at 10 µM [12]: < 10%
inhibition of growth at 10 µM [13]: < 10%
inhibition of growth at 10 µM [14]: < 10%
inhibition of growth at 10 µM [15]: < 10%
inhibition of growth at 10 µM [16]: < 10%
inhibition of growth at 10 µM [17]: < 10%
inhibition of growth at 10 µM [18]: < 10%
inhibition of growth at 10 µM [19]: < 10%
inhibition of growth at 10 µM [20]: < 10%
inhibition of growth at 10 µM [21]: < 10%
inhibition of growth at 10 µM [22]: < 10%
inhibition of growth at 10 µM [23]: < 10%
inhibition of growth at 10 µM [24]: < 10%
inhibition of growth at 10 µM [25]: < 10%
inhibition of growth at 10 µM [26]: < 10%
inhibition of growth at 10 µM [27]: 11.7%
inhibition of growth at 10 µM [28]: < 10%
inhibition of growth at 10 µM [29]: < 10%
inhibition of growth at 10 µM [30]: 15%
inhibition of growth at 10 µM [31]: < 10%
inhibition of growth at 10 µM [32]: < 10%
inhibition of growth at 10 µM [33]: < 10%
inhibition of growth at 10 µM [34]: < 10%
inhibition of growth at 10 µM [35]: < 10%
inhibition of growth at 10 µM [36]: < 10%
inhibition of growth at 10 µM [37]: < 10%
inhibition of growth at 10 µM [38]: < 10%
inhibition of growth at 10 µM [39]: < 10%
inhibition of growth at 10 µM [40]: < 10%
inhibition of growth at 10 µM [41]: 13.6%
inhibition of growth at 10 µM [42]: < 10%
inhibition of growth at 10 µM [43]: < 10%
inhibition of growth at 10 µM [44]: < 10%
